Results filed as inconclusive are left out.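 How the source made its calls, unless noted: active means inhibition over a set limit, the all-compound mean plus 3 SD, in both replicate runs; inconclusive means over that limit in just one replicate run; inactive means at or under that limit in both runs.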
Key:
[1] = OD615 S. cerevisiae growth inhibition, permissive medium, pilot counter-assay, permissive growth control for S. cerevisiae lifespan shortening project (AID 705;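 active means growth inhibition above 25% in both replicates, a cutoff set 3 SD above the mean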); details: OD615, 24 h, at 10 µM, stronger effect = higher value
Outline: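 System: engineered DeaD yeast; Medium: permissive raffinose/galactose medium; Compound dosing: 10 µM single dose, 0.25% DMSO; Incubation: 4 h cell pre-growth, 24 h exposure at 30 °C; Technique: OD at 615 nm; Evaluation: growth inhibition from lowered OD615 after 24 h.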

[2] = Restrictive medium S. cerevisiae growth inhibition, OD615, pilot screen of yeast lifespan reduction project, restrictive growth control (AID 706;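 active means growth inhibition above a set limit, 3 SD over mean compound inhibition, in both replicates, cut at about 43% in these data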;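 further: modified DeaD lifespan yeast strain shifted to restrictive glucose medium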); details: OD615, 48 h, at 10 µM, stronger effect = higher value
Outline: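 Material: modified S. cerevisiae; buffer or medium: CSMM-D glucose medium; doses: one concentration, 10 µM final, 0.25% DMSO; incubation: 48 h compound exposure at 30 °C; detection: optical density at 615 nm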

[3] = viability gain of MRP-1-high H69AR cells under doxorubicin, pilot screen, MRP-1 activator project, CellTiter-Glo, duplicate (AID 807;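 active means viability increase at or above a cutoff of the median across tested compounds plus 3 SD, cut at about 8.5% in these data, passing the limit was not always enough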;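 further: compound pretreatment 18-22 h then 72 h combined with doxorubicin; 0% = doxorubicin alone and 100% = vehicle without doxorubicin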); details: H69AR viability with doxorubicin, CellTiter-Glo luminescence; at 10 µM; stronger effect = higher value
[4] = growth suppression of beta-catenin knockout HCT116, pilot screen, human colon tumor cells (AID 823;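 active means cell viability at or below a set limit in both duplicate runs, the limit being the all-compound median minus 4 SD, cut at about 23% in these data, passing the limit was not always enough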;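 further: 0% = wells killed by 20 µM Hyamine and 100% = untreated DMSO cell wells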); details: CellTiter-Glo, 60 h, at 10 µM, stronger effect = lower value
[5] = growth suppression of PTEN-deleted HCT116, pilot screen, cell-based, HCT116 clonal line, CellTiter-Glo (AID 824;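 active means viability at or below 27.92% in each of two runs, the all-compound median minus 4 SD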;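 further: 0% = 20 µM Hyamine control and 100% = vehicle cell control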); details: 60 h, at 10 µM, stronger effect = lower value
[6] = inhibitors of the yeast RAM network, pilot screen, dse1pr::URA3 reporter, 5-FOA selection (AID 869);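 further: 0% = DMSO wells with no growth and 100% = 10 µM 1-NA-PP1 with full growth; RAM network block rescues cells from 5-FOA so hits raise OD615 growth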; details: S. cerevisiae dse1pr::URA3 5-FOA growth, OD615, 2 d; at 10 µM; stronger effect = higher value; strain carries analog-sensitive mutant Cbk1 kinase
[7] = RAM signaling pathway blockade in yeast – S. cerevisiae, Pdr1DBD-CYC8 efflux-inhibited sensitized strain, primary screen (AID 1298;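 active means RAM network inhibition above 8.4% in each of two replicates, 3 SD over the compound average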;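 further: 0% = DMSO untreated cells without growth and 100% = 10 µM 1-NA-PP1 full growth; higher means more yeast growth rescued from 5-FOA killing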); details: S. cerevisiae cbk1-as DSE1-URA3 strain, 5-FOA growth OD615, 2 d; at 50 µM; stronger effect = higher value

COc1ccc(-c2cc(C(=O)O)c3ccccc3n2)c(OC)c1
inactive: growth inhibition [1] -10.4% | growth inhibition [2] 0.26% | viability increase [3] -2.6% | viability [4] 82.2% | viability [5] 89.3% | inhibition [6] 1.47% | RAM network inhibition [7] 5.56%

CCOC(=O)Cc1csc(NC(=O)c2c(-c3ccccc3)noc2C)n1
inactive: growth inhibition [1] -10.4% | growth inhibition [2] -8.59% | viability increase [3] 4.11% | viability [4] 99.4% | viability [5] 101% | inhibition [6] -0.185% | RAM network inhibition [7] 1.54%

Cc1ccc(Cl)cc1N1CCN(C(=O)C2CCN(c3nnc(-n4cccc4)s3)CC2)CC1
inactive: growth inhibition [1] -6.07% | growth inhibition [2] -7.06% | viability increase [3] 2.36% | viability [4] 64% | viability [5] 64% | inhibition [6] 4.06% | RAM network inhibition [7] 8.04%

Cc1cc(C)n2nc(C(=O)Oc3ccc4c(c3)OCO4)nc2n1
inactive: growth inhibition [1] -3.75% | growth inhibition [2] -24% | viability increase [3] -1.75% | viability [4] 99% | viability [5] 104% | inhibition [6] 1.7% | RAM network inhibition [7] 3.06%

c1ccc(CSc2nnc(-c3ccco3)n2Cc2ccco2)cc1
inactive: growth inhibition [1] -5.04% | growth inhibition [2] 0.405% | viability increase [3] -3.83% | viability [4] 88.6% | viability [5] 87.4% | inhibition [6] 1.85% | RAM network inhibition [7] 3.53%

c1ccc2c(c1)CCCN2c1nc2ccccc2n2cnnc12
inactive: growth inhibition [1] -6.12% | growth inhibition [2] -9.76% | viability increase [3] -6.44% | viability [4] 91.2% | viability [5] 83.3% | inhibition [6] 1.44% | RAM network inhibition [7] 4.1%

Nc1nc(SCC(=O)NCCCO)nc2sc3c(c12)CCC3
inactive: growth inhibition [1] -8.84% | growth inhibition [2] -4.31% | viability increase [3] -1.44% | viability [4] 96.1% | viability [5] 94% | inhibition [6] 1.44% | RAM network inhibition [7] 0.31%

CSc1ccc(S(=O)(=O)N2CCN(Cc3ccc4c(c3)OCO4)CC2)cc1
inactive: growth inhibition [1] -2.74% | growth inhibition [2] 14.3% | viability increase [3] -4.46% | viability [4] 88.1% | viability [5] 86.3% | inhibition [6] 0.865% | RAM network inhibition [7] 6.37%

COC(=O)C1=CN(C)C=C(C(=O)OC)C1c1ccsc1
inactive: growth inhibition [1] -5% | growth inhibition [2] -4.37% | viability increase [3] -0.22% | viability [4] 104% | viability [5] 89.3% | inhibition [6] 1.96% | RAM network inhibition [7] 0.41%

Cc1ccc(S(=O)(=O)N2C3C=CC(C3)C2C(=O)O)cc1 (stereo not given)
inactive: growth inhibition [1] 3.23% | growth inhibition [2] -3.31% | viability increase [3] -0.3% | viability [4] 94.3% | viability [5] 99.9% | inhibition [6] 0.08% | RAM network inhibition [7] 1.2%

COc1ccc(OC)c(C2NC(=O)NC(C)=C2C(=O)Nc2ccc(C)cc2C)c1 (stereo not given)
inactive: growth inhibition [1] -7.68% | growth inhibition [2] 4.14% | viability increase [3] 0.67% | viability [4] 101% | viability [5] 100% | inhibition [6] 1.77% | RAM network inhibition [7] 2.4%

COC(=O)CC1Oc2ccc(C)cc2NC1=O (stereo not given)
inactive: growth inhibition [1] -4.56% | growth inhibition [2] -1.75% | viability increase [3] 2.26% | viability [4] 101% | viability [5] 101% | inhibition [6] 0.27% | RAM network inhibition [7] 2.35%

COC(=O)C(C(=O)OC)C(C(C)C)C(C(=O)OC)C(=O)OC
inactive: growth inhibition [1] -8.23% | growth inhibition [2] -9.04% | viability increase [3] -1.49% | viability [4] 101% | viability [5] 98.2% | inhibition [6] 1.07% | RAM network inhibition [7] 3.68%

Cc1[nH]c(C)c2c(=O)n(-c3ccccc3)ncc12
inactive: growth inhibition [1] -19.9% | growth inhibition [2] -17.5% | viability increase [3] 0.12% | viability [4] 101% | viability [5] 102% | inhibition [6] 1.31% | RAM network inhibition [7] 2.55%

COc1ccccc1N(CC(=O)Nc1ccccc1C)S(C)(=O)=O
inactive: growth inhibition [1] -5.63% | growth inhibition [2] -10.8% | viability increase [3] -3.72% | viability [4] 94.7% | viability [5] 95.7% | inhibition [6] 1.12% | RAM network inhibition [7] 1.62%

COCCCNC(=O)COc1cc(C)c(Cl)c(C)c1
inactive: growth inhibition [1] -3.79% | growth inhibition [2] -2.48% | viability increase [3] -1.76% | viability [4] 95.5% | viability [5] 96.3% | inhibition [6] -0.185% | RAM network inhibition [7] 1.45%

O=C(COC(=O)c1ccco1)Nc1ccc(Br)cc1
inactive: growth inhibition [1] -15.4% | growth inhibition [2] -14.3% | viability increase [3] -1.81% | viability [4] 93.5% | viability [5] 99.3% | inhibition [6] 1.45% | RAM network inhibition [7] 2.21%

CCOc1ccc(OCC)c(NS(=O)(=O)c2cccc3nsnc23)c1
inactive: growth inhibition [1] -13.8% | growth inhibition [2] -21.1% | viability increase [3] -2.5% | viability [4] 88.8% | viability [5] 98% | inhibition [6] 2.63% | RAM network inhibition [7] 3.41%

COc1ccccc1NC(=O)c1c(NC(=O)c2ccco2)sc2c1CCC2
inactive: growth inhibition [1] -9.49% | growth inhibition [2] -18.1% | viability increase [3] -2.92% | viability [4] 80.2% | viability [5] 72% | inhibition [6] 2.31% | RAM network inhibition [7] 2.6%

Cc1nn(C(=O)c2cccs2)c(N)c1-c1ccccc1
inactive: growth inhibition [1] 2.29% | growth inhibition [2] 5.9% | viability increase [3] 0.4% | viability [4] 84.4% | viability [5] 96% | inhibition [6] 0.035% | RAM network inhibition [7] 2.36%

c1ccc(CNc2nc3ccccc3n3cnnc23)nc1
inactive: growth inhibition [1] -13.7% | growth inhibition [2] -8.93% | viability increase [3] -1.36% | viability [4] 105% | viability [5] 88.5% | inhibition [6] -0.44% | RAM network inhibition [7] 3.37%

CC(C)N1CCc2c(sc(NC(=O)c3ccc(S(=O)(=O)N4CCOCC4)cc3)c2C(N)=O)C1
inactive: growth inhibition [1] -2.23% | growth inhibition [2] -11.5% | viability increase [3] -3.25% | viability [4] 92.6% | viability [5] 88.7% | inhibition [6] 2.21% | RAM network inhibition [7] 1.28%

O=C(NCCCN1CCC(Cc2ccccc2)CC1)C1CCC(=O)N1C1CCCC1 (stereo not given)
inactive: growth inhibition [1] 0.095% | growth inhibition [2] 10.8% | viability increase [3] -0.92% | viability [4] 79.7% | viability [5] 96.9% | inhibition [6] 0.3% | RAM network inhibition [7] 1.85%

CCOCC(=O)NCc1ccc2c(c1)cc(C)n2C
inactive: growth inhibition [1] -13.8% | growth inhibition [2] -14% | viability increase [3] -1.45% | viability [4] 103% | viability [5] 97.3% | inhibition [6] 0.65% | RAM network inhibition [7] 0.21%

COc1ccccc1N(CC(N)=O)S(=O)(=O)c1ccc(C)cc1
inactive: growth inhibition [1] 0.675% | growth inhibition [2] -2.73% | viability increase [3] -1.48% | viability [4] 98.2% | viability [5] 98% | inhibition [6] 0.21% | RAM network inhibition [7] 3.22%

COc1ccc(OCCSc2nnc(-c3ccccc3)n2N)cc1
inactive: growth inhibition [1] -2.49% | growth inhibition [2] -12.7% | viability increase [3] 0.25% | viability [4] 89.8% | viability [5] 92.5% | inhibition [6] 1.27% | RAM network inhibition [7] 5.07%

CC(=O)Nc1ccc(S(=O)(=O)N2CCN(c3ccc(C)c(Cl)c3)CC2)cc1
inactive: growth inhibition [1] -14.6% | growth inhibition [2] 6.34% | viability increase [3] 0.47% | viability [4] 98.3% | viability [5] 85.4% | inhibition [6] 1.71% | RAM network inhibition [7] 1.14%

COC(=O)c1ccc(NC(=O)CSc2nnc(COc3ccc4c(c3)CCCC4)o2)cc1
inactive: growth inhibition [1] -2.11% | growth inhibition [2] -2.11% | viability increase [3] -3.92% | viability [4] 97.8% | viability [5] 96.7% | inhibition [6] 3.43% | RAM network inhibition [7] 4.19%

CCn1cc(C(=O)OCC(=O)Nc2c(C)n(C)n(-c3ccccc3)c2=O)c(=O)c2ccc(C)nc21
inactive: growth inhibition [1] -11.8% | growth inhibition [2] -0.91% | viability increase [3] -0.65% | viability [4] 97.6% | viability [5] 95% | inhibition [6] 0.195% | RAM network inhibition [7] 0.21%

CN(C)CCCN1C(=O)c2oc3ccc(F)cc3c(=O)c2C1c1cccnc1 (stereo not given)
inactive: growth inhibition [1] 4.42% | growth inhibition [2] 7.96% | viability increase [3] -1.1% | viability [4] 107% | viability [5] 98.7% | inhibition [6] 2.9% | RAM network inhibition [7] 2.14%

Cc1cccn2c(=O)c3cc(C(=O)NC4CCS(=O)(=O)C4)sc3nc12 (stereo not given)
inactive: growth inhibition [1] -6% | growth inhibition [2] 1.39% | viability increase [3] -2.99% | viability [4] 101% | viability [5] 97.2% | inhibition [6] 2.06% | RAM network inhibition [7] 0.09%

Cc1ccc(C)c(N2CCN(C(=O)C3CCCN(S(=O)(=O)c4cnc[nH]4)C3)CC2)c1 (stereo not given)
inactive: growth inhibition [1] 5.12% | growth inhibition [2] -0.49% | viability increase [3] 2.66% | viability [4] 94.9% | viability [5] 95.4% | inhibition [6] 2.12% | RAM network inhibition [7] -0.52%

O=C(CSc1nnc(Cn2c(=O)sc3ccccc32)n1-c1ccccc1)NCc1ccco1
inactive: growth inhibition [1] -3.11% | growth inhibition [2] -1.47% | viability increase [3] -4.7% | viability [4] 99.5% | viability [5] 98.1% | inhibition [6] 1.22% | RAM network inhibition [7] 6%

CCn1nnc(NC(=O)c2ccc(C(C)(C)C)cc2)n1
inactive: growth inhibition [1] -24.7% | growth inhibition [2] -6.88% | viability increase [3] -0.53% | viability [4] 90.2% | viability [5] 90.9% | inhibition [6] 1.79% | RAM network inhibition [7] -0.37%

CCOC(=O)c1ccccc1NC(=O)CC1SC(=NC)N(C)C1=O (stereo not given)
inactive: growth inhibition [1] -10.3% | growth inhibition [2] -22.9% | viability increase [3] -2% | viability [4] 102% | viability [5] 96.2% | inhibition [6] 2.04% | RAM network inhibition [7] 4.34%

From PubChem BioAssay
